The list is not random: actives were taken first. Their share in the collection is about 1.5%.
NR2E3 ag-1: human photoreceptor-specific nuclear receptor agonism | inhibition of corepressor binding, % at 3.98 µM | Q9Y5X4 | 0.35% of 360,000 active | CHO-S Gal4-NCOR/VP16-NR2E3 two-hybrid, luciferase;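 active = inhibition above the mean of all tested compounds plus 3 SD, cut at about 70% in these data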;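 also: higher means lower luciferase signal from less NR2E3 corepressor binding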
Target sequence (Q9Y5X4 whole entry, looked up, the tested form may be a part): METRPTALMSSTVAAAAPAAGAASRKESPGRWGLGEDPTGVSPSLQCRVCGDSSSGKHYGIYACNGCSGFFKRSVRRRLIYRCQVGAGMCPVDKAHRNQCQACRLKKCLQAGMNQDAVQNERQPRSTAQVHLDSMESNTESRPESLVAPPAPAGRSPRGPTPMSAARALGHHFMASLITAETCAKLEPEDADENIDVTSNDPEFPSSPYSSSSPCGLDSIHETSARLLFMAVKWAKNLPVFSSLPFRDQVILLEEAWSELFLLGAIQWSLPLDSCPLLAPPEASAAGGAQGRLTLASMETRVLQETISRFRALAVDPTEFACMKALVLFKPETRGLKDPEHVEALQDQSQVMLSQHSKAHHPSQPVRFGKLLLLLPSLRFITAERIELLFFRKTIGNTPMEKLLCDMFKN
NR2E3 ag-2: activates human photoreceptor nuclear receptor NR2E3 | Q9Y5X4 | GST-NR2E3/biotin-RetCOR TR-FRET, 1536-well | inhibition of corepressor binding, % at 4.78 µM | 0.12% of 320,000 active | AID 2300;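 active = percent inhibition above the cutoff of mean plus 3 SD of all tested compounds, set per screening campaign, cut at about 20% in these data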
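Test system – NR2E3–RetCOR corepressor complex · Quantity – NR2E3 fusion 1.35 nM · Buffer or medium – Tris pH 7.5 · Incubation – Compound–protein incubation for 5 h at 4 °C · Technique – TR-FRET, Eu(K)-anti-GST donor, streptavidin-D2 acceptor, ex 340, em 617/671 nm · Evaluation – percent inhibition of 671/617 nm emission ratio versus biotin and DMSO controls · Plate – 1536-well format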
Rev-erbA mod: modulators of human Rev-erb alpha DNA binding; activity, % at 10 µM; Rev-erbα–FITC-DNA binding, fluorescence polarization, 90 min; P20393; 0.79% of 370,000 active; AID 1259318;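 active = activity above about 14%, limit read from the data; passing the limit was not always enough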
PG9 Ab binder: PG9 antibody binding by small molecule; inhibition, % at 6.7 µM; TR-FRET gp120-PG9 antibody binding; 0.43% of 360,000 active; in the data active = inhibition above about 8.5%
Rev-erbA confirm: Rev-erb alpha (human) modulation, hit confirmation | shares compounds with Rev-erbA mod | Rev-erb alpha FITC-DNA binding, fluorescence polarization, 90 min | activation, % at 25 µM | 61% of 3,000 active | AID 1259319;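 active = activation at or above a set limit, or at least 3 SD above the negative control mean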
RORg counter: RORgamma DNA-binding activity, dose-response counter-screen; IC50, µM; AID 1259320; 8% of 910 active; purified RORgamma protein-FITC-DNA binding, fluorescence polarization; shares compounds with Rev-erbA mod;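 active = Compounds whose fitted half-maximal concentration for disrupting protein-DNA binding is below 10 micromolar; the record names Rev-erb in its text, so the target is in doubt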
A number is an active result; i = inactive; nt = not tested or not shown.

SMILES	NR2E3 ag-1	NR2E3 ag-2	Rev-erbA mod	PG9 Ab binder	Rev-erbA confirm	others
Cc1ccc(C)c(N2CCN(c3ccc4cc(S(=O)(=O)N5CCCCC5)ccc4n3)CC2)c1	i	i	i	i	nt
CC(=O)Nc1ccc(NC(=O)CSc2nc3ccccc3nc2N2CCC(C)CC2)cc1	i	i	45.0	i	20.9
COc1ccc2cc(C(=O)NC3CCCCC3)c(=O)oc2c1	i	nt	41.9	i	18.8
CCCCn1c(SCC(=O)Nc2cc(C)on2)nc2ccsc2c1=O	i	i	45	i	27
CC(=O)c1cc2c(cc1N/C(=N/S(=O)(=O)c1ccc(C)cc1)c1ccc(Cl)cc1)OCO2	i	i	92	i	57	RORg counter=i
COc1ccccc1CNc1nc(NCc2cccc(OC)c2OC)c2sccc2n1	i	nt	i	i	nt
CCN(C(=O)CSc1nc(C)nc2sc(C)c(C)c12)c1ccc(F)cc1	i	i	24.4	i	i
Cc1cccc(N2CCN(c3ccc4cc(S(=O)(=O)N5CCCCC5)ccc4n3)CC2C)c1 (stereo not given)	i	i	78.2	i	49.5	RORg counter=i
O=c1[nH]nc(Cc2ccc(Cl)cc2)c2ccccc12	i	i	i	i	nt
CCCCn1c(NC(=O)CC)c(C#N)c2nc3ccccc3nc21	i	i	nt	i	nt
CC(=O)c1sc(NC(=O)c2cc(=O)c3ccccc3o2)nc1C	i	i	i	i	nt
O=C(CNS(=O)(=O)c1cccc(Cl)c1)Nc1ccc(-c2nc3ccccc3s2)cc1	i	i	i	i	nt
N#C/C(=N/Nc1ccc([N+](=O)[O-])cc1)C(=N)N1CCCCC1	i	nt	28.4	i	20.3
C[C@H]1[C@@H](OC(=O)NCc2cccnc2)CC[C@@]23CCCN2C(=O)CCC[C@@H]13	nt	nt	i	nt	nt
CCCNC(=O)c1c(NC(=O)C2COc3ccccc3O2)sc2c1CCCC2 (stereo not given)	i	i	48.8	i	i
CCC1SC(C)C/C(=N/NC(N)=O)C1C (stereo not given)	i	i	i	i	nt
Cc1ccc(C(=O)Nc2ccc(C(F)(F)F)n(C)c2=O)cc1	i	i	28	i	i
COC(=O)c1cc(-c2cccc(C#N)c2)c(=O)n2c1CCC2	nt	nt	i	nt	nt
Cc1ccc(O)c(C(=O)c2cnc3c(c2)c(C)nn3-c2ccccc2)c1	i	i	i	i	nt
CC1(C(=O)NS(=O)(=O)c2cccc(Cl)c2)CCN1C(=O)CC1CCCCC1 (stereo not given)	i	nt	16	i	i
CNc1cccnc1C=NNC(N)=S	i	nt	i	i	nt
Cc1ccc(-c2cc(-c3nnc4sc(COc5ccccc5)nn34)[nH]n2)cc1	nt	nt	i	nt	nt
CC1(C(=O)NS(=O)(=O)c2cccc(Cl)c2)CCN1C(=O)CC1CC1 (stereo not given)	i	nt	i	i	nt
COC(=O)[C@@H]1CC(=O)O[C@H](C)C/C=C/C=C/[C@H](O)[C@H](C)C[C@H](CC=O)[C@H](OC2O[C@H](C)[C@@H](OC3C[C@@](C)(O)[C@@H](OC(=O)CC(C)C)[C@H](C)O3)[C@H](N(C)C)[C@H]2O)[C@H]1OC (stereo not given in full)	nt	nt	i	nt	nt
O=S(=O)(c1ccc(Cl)cc1)N1CCN(c2nc(-c3cccs3)nc3ccccc23)CC1	i	nt	29	i	i
SMILES	NR2E3 ag-1	NR2E3 ag-2	Rev-erbA mod	PG9 Ab binder	Rev-erbA confirm	others
COc1ccc(/C=C2\Oc3cc(OC(=O)N4CCOCC4)ccc3C2=O)c(OC)c1	i	i	22.1	i	i
COc1cc(OC)cc(C(=O)Nc2nc3ccc(S(C)(=O)=O)cc3s2)c1	i	i	33	i	21
COCCNC(=O)COC(=O)c1cc(-c2ccc(OC)cc2)nc2ccccc12	i	i	i	i	nt
COC(=O)[C@]12C[C@H](CC(=O)NCc3ccc(C)o3)C(=O)N(CCc3ccc(OC)c(OC)c3)C1=C[C@H](COCc1ccccc1)O[C@@H]2C	nt	nt	i	nt	nt
O=C(c1ccc(OC2CCN(Cc3ccccc3O)CC2)cc1)N1CCCCC1	i	i	36.1	i	i
Cc1cc(=O)oc2cc(NC(=O)c3c(Cl)cnn3C)ccc12	i	i	20.9	i	i
CCCCCCn1cc(C(=O)O)c(=O)c2cc(F)c(N3CCN(C(=O)OCC)CC3)cc21	i	i	31	i	i
O=S1(=O)c2ccccc2-c2c(nnn2Cc2ccccc2)CN1C1CC1	nt	nt	i	nt	nt
CC12CCC(=O)N1C(C(=O)Nc1cc(C(F)(F)F)ccc1N1CCCCC1)CS2 (stereo not given)	i	i	15.4	i	i
CCOC(=O)c1c(C2CC2)csc1NC(=O)COC(=O)c1ccc[n+]([O-])c1	i	i	i	i	nt
O=C(Nc1cccnc1Cl)c1cc(-c2cccc(O)c2)on1	i	i	i	i	nt
Cc1ccc(NC(=O)CSc2nc3ccccc3c3nc4ccccc4n23)cc1	i	i	58	i	i
Cc1ccc(C(=O)OCC(=O)N2CCC(c3ccccc3)=N2)c(C)c1	i	i	i	i	nt
S=c1[nH]nc(-c2n[nH]c3c2CCC3)n1N=Cc1c2ccccc2cc2ccccc12	nt	nt	i	nt	nt
Cc1cc(C)cc(NC(=O)CSc2nc3ccccc3nc2N2CCCCC2)c1	i	i	i	i	nt
COc1ccc(C2/C(=C(\O)c3ccc4c(c3)OCCO4)C(=O)C(=O)N2Cc2cccnc2)cc1OC (stereo not given)	i	i	i	i	nt
CCCCOC(=O)C1C2CCC(O2)C1C(=O)OCC (stereo not given)	i	nt	i	i	nt
CSc1nnc2c3ccccc3n(Cc3ccccc3)c2n1	i	i	22	i	24
ClC1CCCCC1n1nnc2ccccc21 (stereo not given)	i	i	i	i	nt
Cc1cccc(N2CCN(c3ccc4cc(S(=O)(=O)N5CCCCC5)ccc4n3)CC2)c1C	i	i	101.3	i	49.6	RORg counter=i
Brc1nc(-c2ccccc2)nc(-c2ccccc2)c1Br	i	i	65	i	685	RORg counter=i
Cc1ccc2cc(C)c(SCC(=O)Nc3ccc(S(=O)(=O)N4CCCC4)cc3)nc2c1	i	i	27	i	19
Cc1ccc2nc(SCc3ccccc3)c(C=O)c(=O)n2c1	i	i	42.1	i	30.4
CC(C)c1nnc(NC(=O)c2nc(S(=O)(=O)Cc3ccc(F)cc3)ncc2Cl)s1	i	i	i	i	nt
Cn1cc(/C=C2\SC(=O)NC2=S)c2ccccc21	i	i	27	i	i
SMILES	NR2E3 ag-1	NR2E3 ag-2	Rev-erbA mod	PG9 Ab binder	Rev-erbA confirm	others
c1ccc2nc(-c3ccncc3)ccc2c1	i	i	i	i	nt
Cc1cc(C)n(-c2cc(N3CCOCC3)nc(-c3ccccc3)n2)n1	i	i	18	i	24
Cc1ccc(NC(=O)CSc2nc3ccccc3nc2N2CCOCC2)c(C)c1	i	i	38.4	i	40.3	RORg counter=i
COc1ccc(C(=O)Nc2ccc3[nH]c(-c4cccc(OC)c4)cc(=O)c3c2)cc1	i	i	50.9	i	i
COC(=O)[C@H](CC(C)C)N1Cc2nnn(Cc3ccccc3)c2-c2cc(F)ccc2S1(=O)=O	nt	nt	i	nt	nt
CCN(CC)C(=O)c1ccc2c(=O)n(Cc3cccc(Br)c3)c(=S)[nH]c2c1	nt	i	33	i	i
COc1ccc(C(=O)Nc2nc3cc4c(cc3s2)OCO4)c(OC)c1	i	i	19	i	11
